Here are results for 11 molecules from ChEMBL document CHEMBL1132168, “Cycloalkanecarboxylic esters derived from lysergol, dihydrolysergol-I, and elymoclavine as partial agonists and antagonists at rat 5-HT2A receptors: pharmacological evidence that the indolo[4,3-fg]quinoline system of the ergolines is responsible for high 5-HT2A receptor affinity” (J Med Chem, 1999).

Test [1] in a line: Specificity towards 5-HT2A receptor to that of alpha-1 adrenoceptor. The format is functional.
The target in test [2] is T1, 5-hydroxytryptamine receptor 2A (Rattus norvegicus, UniProt P14842). The test can be described thus: Effectiveness of compound in blocking 5-hydroxytryptamine 2A receptor-mediated contractions of rat tail artery. The note with it: read-out: pA2 (converted). The format is functional, tissue-based. The essentials:
(§1)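 Endothelium-denuded rat ventral caudal artery segments (4–5 mm), isometric, resting force 5 mN. Segments were primed once with 5-HT 1 μM during 120 min equilibration. Prazosin 30 nM and cocaine 6 μM were present throughout. Two cumulative 5-HT curves were run 60 min apart, the second after 30–60 min with antagonist. pKP by Marano–Kaumann; pA2 by Schild or as apparent pA2. Mean ± SEM, n segments, ≥2 animals.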

The target of test [3] is T2, Adrenergic receptor alpha-1 (Rattus norvegicus, UniProt P15823+P23944+P43140).
T2 sequence (P15823 whole entry): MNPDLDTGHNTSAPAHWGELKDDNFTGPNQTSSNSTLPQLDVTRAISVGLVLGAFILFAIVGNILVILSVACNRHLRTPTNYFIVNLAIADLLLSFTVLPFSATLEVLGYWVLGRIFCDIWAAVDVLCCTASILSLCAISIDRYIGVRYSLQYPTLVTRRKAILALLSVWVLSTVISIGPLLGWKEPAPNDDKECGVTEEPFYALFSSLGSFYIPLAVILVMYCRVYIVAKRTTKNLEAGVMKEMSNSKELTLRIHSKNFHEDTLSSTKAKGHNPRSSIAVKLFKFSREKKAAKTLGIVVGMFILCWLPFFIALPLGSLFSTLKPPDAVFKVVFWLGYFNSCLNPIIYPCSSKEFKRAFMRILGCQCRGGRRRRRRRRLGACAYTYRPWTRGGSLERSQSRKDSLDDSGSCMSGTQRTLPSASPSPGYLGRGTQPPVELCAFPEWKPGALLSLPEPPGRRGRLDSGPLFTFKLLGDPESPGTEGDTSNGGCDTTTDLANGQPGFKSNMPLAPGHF
T2 sequence (P23944 whole entry): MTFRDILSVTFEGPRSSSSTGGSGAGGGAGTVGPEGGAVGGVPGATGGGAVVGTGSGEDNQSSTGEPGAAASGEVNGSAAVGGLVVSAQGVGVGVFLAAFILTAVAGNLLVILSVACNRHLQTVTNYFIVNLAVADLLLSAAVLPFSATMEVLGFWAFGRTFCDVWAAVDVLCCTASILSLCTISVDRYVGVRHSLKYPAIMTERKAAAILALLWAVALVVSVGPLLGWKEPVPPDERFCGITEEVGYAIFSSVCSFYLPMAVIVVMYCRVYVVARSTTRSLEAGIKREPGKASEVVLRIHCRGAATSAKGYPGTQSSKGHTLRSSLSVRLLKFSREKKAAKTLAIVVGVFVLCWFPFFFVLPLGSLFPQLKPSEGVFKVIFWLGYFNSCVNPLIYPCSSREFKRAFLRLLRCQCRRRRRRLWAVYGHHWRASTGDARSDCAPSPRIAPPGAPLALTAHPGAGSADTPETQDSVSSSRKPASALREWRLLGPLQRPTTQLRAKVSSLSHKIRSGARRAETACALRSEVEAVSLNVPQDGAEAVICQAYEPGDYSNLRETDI
T2 sequence (P43140 whole entry): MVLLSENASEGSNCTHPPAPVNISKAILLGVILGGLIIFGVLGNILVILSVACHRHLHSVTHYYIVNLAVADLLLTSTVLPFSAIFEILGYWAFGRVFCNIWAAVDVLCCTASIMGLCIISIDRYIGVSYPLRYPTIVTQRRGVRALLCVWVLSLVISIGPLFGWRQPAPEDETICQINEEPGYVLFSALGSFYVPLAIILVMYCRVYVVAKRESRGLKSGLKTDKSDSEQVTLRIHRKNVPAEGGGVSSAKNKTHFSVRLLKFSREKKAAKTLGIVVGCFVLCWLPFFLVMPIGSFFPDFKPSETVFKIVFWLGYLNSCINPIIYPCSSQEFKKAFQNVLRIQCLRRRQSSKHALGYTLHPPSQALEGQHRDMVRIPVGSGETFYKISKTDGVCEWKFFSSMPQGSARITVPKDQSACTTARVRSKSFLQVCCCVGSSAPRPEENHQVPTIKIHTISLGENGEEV
Description: Ability to block alpha-1 adrenergic receptor-mediated contractions of rat aorta. Format: functional. The method, boiled down:
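Endothelium-denuded rat thoracic aorta rings (4–6 mm) in modified Krebs-Henseleit, 37 °C, 95% O2/5% CO2, with (R,S)-propranolol 1 μM. Resting force 20 mN. During 140 min equilibration, rings were stimulated twice with (R)-phenylephrine 100 nM. Two cumulative phenylephrine contraction curves were run, without and then with antagonist added 30 min before.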

The target of test [4] is 5-hydroxytryptamine receptor 1B (Homo sapiens, UniProt P28222). The test can be described thus: Affinity of compound towards 5-hydroxytryptamine 1B receptor in isolated guinea-pig iliac artery. Conditions: target entry is the homologue from another species; read-out: pA2 (converted). The format is functional, tissue-based, Cavia porcellus. The method, boiled down:
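Iliac artery segments (1–2 mm), resting force 5 mN. Krebs-Henseleit contained ketanserin 1 μM, mepyramine 0.3 μM, cimetidine 30 μM and cocaine 30 μM. […] Two 5-HT curves were run 80 min apart, the second after 45 min with compound.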

Test [5] addresses T1, 5-hydroxytryptamine receptor 2A. Description: Blocking 5-HT2A receptor-mediated contractions of rat tail artery. Format: functional, tissue-based. The note with it: read-out: pA2 (converted). The essentials: as §1
The nature of test [6]: Specificity of compound towards 5-HT2A receptor to that of 5-HT1B receptor. The format is functional.
Test [7] addresses T1, 5-hydroxytryptamine receptor 2A. Description: Partial agonism at 5-HT2A receptor was evaluated in presence of ketanserin (3-10 nM) in isolated rat tail artery. The format is functional, tissue-based. Conditions: read-out: pA2 (converted). The method, boiled down:
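Rat caudal artery, endothelium removed, with prazosin 30 nM and cocaine 6 μM present. A 5-HT curve was followed after 60 min by a cumulative agonist curve, with ketanserin 3 nM added 30 min beforehand. The rightward shift was compared with that in control segments run without ketanserin.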

Test [8] deals with 5-hydroxytryptamine receptor 2A (Rattus norvegicus) (UniProt P14842). Description: Effectiveness in blocking 5-HT2A receptor-mediated contractions of rat tail artery. Format: functional, tissue-based. The essentials: as §1
For test [9] the target is unchanged. Description: Relative potency towards 5-HT2A receptor of rat tail artery. Format: functional, tissue-based. The method, boiled down: (§2)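 Endothelium-denuded rat caudal artery segments, resting force 5 mN, with prazosin 30 nM and cocaine 6 μM present. Two cumulative curves were run on each segment 60 min apart: first 5-HT, then the test agonist. pKP was taken from a Kenakin plot of equieffective 5-HT and agonist concentrations. Mean ± SEM from n segments, ≥2 animals.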

Test [10] has the same target. The test can be described thus: Intrinsic activity towards 5-HT2A receptor of rat tail artery. The format is functional, tissue-based. The method, boiled down: as §2
The target is the same in test [11]. Conditions: Tail.

“And” between values parts separate entries of the source, which are not always exact repeats. Identical values can stand only once.

As usually defined, the pA2 is the negative logarithm of the molar antagonist concentration that doubles the agonist concentration needed for the same response. Read a low pA2 as lower antagonist potency.

5-hydroxytryptamine receptor 1B, sequence (P28222 whole entry): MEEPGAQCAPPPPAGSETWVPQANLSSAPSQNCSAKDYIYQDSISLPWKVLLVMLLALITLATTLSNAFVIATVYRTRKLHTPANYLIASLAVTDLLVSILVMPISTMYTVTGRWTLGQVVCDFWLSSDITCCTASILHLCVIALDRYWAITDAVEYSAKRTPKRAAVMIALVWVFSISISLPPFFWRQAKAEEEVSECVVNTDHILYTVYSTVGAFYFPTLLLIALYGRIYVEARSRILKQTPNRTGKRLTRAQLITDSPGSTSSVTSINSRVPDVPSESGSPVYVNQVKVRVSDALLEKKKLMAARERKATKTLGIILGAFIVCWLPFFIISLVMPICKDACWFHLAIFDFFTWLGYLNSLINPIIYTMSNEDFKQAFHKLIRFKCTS
5-hydroxytryptamine receptor 2A (Rattus norvegicus), sequence (P14842 whole entry): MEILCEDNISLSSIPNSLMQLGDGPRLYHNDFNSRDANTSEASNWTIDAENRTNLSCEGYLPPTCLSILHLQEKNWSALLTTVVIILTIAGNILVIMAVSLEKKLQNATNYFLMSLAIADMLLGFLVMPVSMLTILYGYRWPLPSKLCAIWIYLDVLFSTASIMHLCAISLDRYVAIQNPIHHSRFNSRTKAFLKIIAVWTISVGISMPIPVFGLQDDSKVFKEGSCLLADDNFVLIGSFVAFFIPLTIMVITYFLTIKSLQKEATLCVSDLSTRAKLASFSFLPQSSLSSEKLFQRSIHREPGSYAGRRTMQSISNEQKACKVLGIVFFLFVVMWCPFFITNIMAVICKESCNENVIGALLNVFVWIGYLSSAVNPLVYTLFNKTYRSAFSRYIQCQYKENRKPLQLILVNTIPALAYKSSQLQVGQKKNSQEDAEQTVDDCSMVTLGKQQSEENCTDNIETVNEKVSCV
T1 sequence (P14842 whole entry): as above

On to `CC(C)n1cc2c3c(cccc31)C1=C[C@@H](COC(=O)C3CCCCCC3)CN(C)[C@@H]1C2.O=C(O)/C=C\C(=O)O`, for which, in test [1], the Specificity was found to be 661. Besides, the Kb in test [2] is 17.8 nM. Moreover, the pA2 in [3] is 4.93.
As for `CC(C)n1cc2c3c(cccc31)[C@H]1C[C@@H](CO)CN(C)[C@@H]1C2.O=C(O)/C=C\C(=O)O`, the Specificity in test [1] worked out at 240; in [6] it was 589. The Kb in test [4] is 1860 nM; in test [5], 3.16 nM. For the same molecule, in test [3], the pA2 was determined as 6.12.
Regarding `CN1C[C@H](COC(=O)C2CCCC2)C=C2c3cccc4[nH]cc(c34)C[C@H]21.O=C(O)/C=C\C(=O)O`, in [7], the Kb was 0.741 nM. The molecule further showed a Specificity in test [1] of 120. The molecule also yielded a pA2 in test [3] of 5.32. In addition, the pKp in [8] is 7.4 and 7.27. In test [9], this molecule registered a Relative potency of 128%. This molecule also came in with an Intrinsic activity in [10] of 0.11.
`CC(C)n1cc2c3c(cccc31)[C@H]1C[C@@H](COC(=O)C3CC3)CN(C)[C@@H]1C2.O=C(O)/C=C\C(=O)O`: the Specificity in test [1] amounted to 468. The Kb in [2] was 6.03 nM. This molecule showed a pA2 in test [3] of 5.55.
Turning to `CN1C[C@H](COC(=O)C2CC2)C=C2c3cccc4[nH]cc(c34)C[C@H]21.O=C(O)/C=C\C(=O)O`, the Kb in test [7] is 0.741 nM. In test [1], this molecule yielded a Specificity of 55. Moreover, the pA2 in [3] was 6.66. The Relative potency in [9] is 331%. The molecule also displayed an Intrinsic activity in test [10] of 0.21.
With `CN1C[C@H](CO)C=C2c3cccc4[nH]cc(c34)C[C@H]21`, the Kb in [7] was 0.794 nM. The pKp in test [8] stood at 6.88. Besides, the Relative potency in test [9] was found to be 74%. The molecule further displayed an Intrinsic activity in test [10] of 0.18.
As for `CC(C)n1cc2c3c(cccc31)C1=C[C@@H](CO)CN(C)[C@@H]1C2.O=C(O)/C=C\C(=O)O`, the values for the Specificity in [1] and in test [6] were 1260 and 295, respectively. Also, the Kb is 209 nM in test [4] and 0.708 nM in [5]. Besides, the pA2 in [3] is 6.05.
As for `CN1C[C@H](COC(=O)C2CCCCC2)C=C2c3cccc4[nH]cc(c34)C[C@H]21.O=C(O)/C=C\C(=O)O`, the Kb in [7] was 0.661 nM. The Specificity in [1] is 68. This molecule also displayed a pA2 in test [3] of 5.05. The values for the pKp in [8] and in test [11] were 6.92 and 6.88, respectively. The Relative potency in test [9] came out at 49%. Further, in test [10], the Intrinsic activity stood at 0.18.
In the case of `CN1C[C@H](COC(=O)C2CCC2)C=C2c3cccc4[nH]cc(c34)C[C@H]21.O=C(O)/C=C\C(=O)O`, in test [7], the Kb was 0.741 nM. In addition, the Specificity in test [1] stood at 174. In addition, the pA2 in [3] is on record as 5.52. For the same molecule, the pKp in [8] was 7.76 and 7.36. In addition, the Relative potency in test [9] turned out to be 185%. This molecule came in with an Intrinsic activity in test [10] of 0.13.
`CN1C[C@H](COC(=O)C2CCCCCC2)C=C2c3cccc4[nH]cc(c34)C[C@H]21.O=C(O)/C=C\C(=O)O`: the Kb in test [7] was 0.776 nM. Moreover, the Specificity in test [1] was found to be 95. In test [3], this molecule displayed a pA2 of 4.73. The pKp in test [8] was 6.71 and 6.35. For the same molecule, the Relative potency in [9] amounted to 14%. For the same molecule, the Intrinsic activity in test [10] turned out to be 0.18.
`CC(C)n1cc2c3c(cccc31)[C@H]1C=C(CO)CN(C)[C@@H]1C2.O=C(O)/C=C\C(=O)O`: the results for the Specificity in [1] and in test [6] were 2820 and 1180, respectively. Further, the Kb in [4] is 851 nM; in test [5], 0.724 nM. The pA2 in test [3] was 5.69.
